ChEMBL document CHEMBL4014285, “Novel, highly potent systemic glucokinase activators for the treatment of Type 2 Diabetes Mellitus” (Bioorg Med Chem Lett, 2017)
≈ marks a conversion by molar mass, not a printed value. Calls of active or inactive are those of the source. The calls are words filed in the database; no cut-off is given here.

Columns and labels:
Hexokinase-4 [1] = target: T1, Hexokinase-4 (Rattus norvegicus, UniProt P17712); assay: Activation of glucokinase in primary rat hepatocytes assessed as increase in D-2-deoxyglucose-6-phosphate level in presence of D-2-deoxyglucose by HILIC LC-MS method; type: cell-based
T1 sequence (P17712 whole entry): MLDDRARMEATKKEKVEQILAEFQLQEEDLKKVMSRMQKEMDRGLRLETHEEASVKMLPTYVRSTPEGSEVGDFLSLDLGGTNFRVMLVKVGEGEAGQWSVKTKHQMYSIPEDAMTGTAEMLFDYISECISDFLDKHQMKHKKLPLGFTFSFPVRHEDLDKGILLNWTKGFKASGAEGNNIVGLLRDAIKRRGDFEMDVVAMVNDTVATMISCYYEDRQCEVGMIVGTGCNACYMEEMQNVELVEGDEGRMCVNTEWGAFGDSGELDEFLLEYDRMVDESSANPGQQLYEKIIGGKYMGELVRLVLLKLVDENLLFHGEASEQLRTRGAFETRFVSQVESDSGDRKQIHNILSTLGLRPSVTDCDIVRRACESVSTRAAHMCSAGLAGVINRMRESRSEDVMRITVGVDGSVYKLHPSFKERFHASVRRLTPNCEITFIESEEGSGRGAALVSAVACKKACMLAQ
Procedure, shortened: (§1)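 GKACA cell assay in rat INS-1 Clone-13 insulinoma cells or freshly isolated primary rat hepatocytes; intracellular D-2-deoxyglucose-6-phosphate formed from exogenous D-2-deoxyglucose quantified by HILIC LC-MS; EC50 from a single titration.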

[2] = target: T2, Hexokinase-4 (Homo sapiens) (UniProt P35557); assay: Activation of recombinant human glucokinase assessed as conversion of D-glucose to D-glucose-6-phosphate in presence of 10 mM glucose by G6PDH coupled spectrophotometric assay relative to control
T2 sequence (whole entry): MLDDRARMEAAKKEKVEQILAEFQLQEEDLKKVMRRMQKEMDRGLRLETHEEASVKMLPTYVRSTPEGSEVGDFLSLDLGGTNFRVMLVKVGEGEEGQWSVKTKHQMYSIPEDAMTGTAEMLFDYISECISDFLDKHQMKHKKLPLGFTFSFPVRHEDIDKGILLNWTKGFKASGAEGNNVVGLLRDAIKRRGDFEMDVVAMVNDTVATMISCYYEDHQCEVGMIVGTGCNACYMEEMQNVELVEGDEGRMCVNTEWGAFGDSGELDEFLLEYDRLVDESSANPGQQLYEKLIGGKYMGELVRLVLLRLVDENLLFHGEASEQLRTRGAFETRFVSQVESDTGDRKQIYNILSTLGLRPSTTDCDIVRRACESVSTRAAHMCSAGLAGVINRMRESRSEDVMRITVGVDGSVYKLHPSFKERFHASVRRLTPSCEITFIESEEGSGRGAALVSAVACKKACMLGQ
Procedure, shortened: (§2)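 Recombinant human GK; ATP-dependent D-glucose-6-phosphate formation from D-glucose at 2.5 or 10 mM, read by continuous glucose-6-phosphate dehydrogenase coupled spectrophotometry. Activators titrated at 1% DMSO final, DMSO as control. EC50 = concentration giving half of maximal increase in product formation; maximum activity expressed as percent velocity increase vs DMSO at saturating activator. Single titration.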

[3] = target: T2, Hexokinase-4 (Homo sapiens); assay: Activation of recombinant human glucokinase assessed as conversion of D-glucose to D-glucose-6-phosphate in presence of 2.5 mM glucose by G6PDH coupled spectrophotometric assay relative to control; procedure, shortened: as §2
Hexokinase-4 [4] = target: T3, Hexokinase-4 (Homo sapiens, UniProt P35557); assay: Activation of recombinant human glucokinase assessed as conversion of D-glucose to D-glucose-6-phosphate in presence of 10 mM glucose by G6PDH coupled spectrophotometric assay; procedure, shortened: as §2
T3 sequence (P35557 whole entry): T2 sequence (whole entry)

Hexokinase-4 [5] = target: T1, Hexokinase-4; assay: Activation of glucokinase in rat INS-1 cells assessed as increase in D-2-deoxyglucose-6-phosphate level in presence of D-2-deoxyglucose by HILIC LC-MS method; type: cell-based; procedure, shortened: as §1
Hexokinase-4 [6] = target: T3, Hexokinase-4; assay: Activation of recombinant human glucokinase assessed as conversion of D-glucose to D-glucose-6-phosphate in presence of 2.5 mM glucose by G6PDH coupled spectrophotometric assay; procedure, shortened: as §2
[7] = Solubility of the compound at pH 7; type: physicochemical; conditions: buffer
[8] = Solubility of the compound at pH 2; type: physicochemical; conditions: buffer
Rattus norvegicus [9] = species on record: Rattus norvegicus; assay: Dose normalized Cmax in rat; type: ADME; conditions: in vivo
[10] = Unbound fraction in C57BL/6 mouse plasma; type: ADME, cell-free
Procedure, shortened: (§3)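 Unbound fraction determined in 100% human or C57BL/6 mouse plasma.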

[11] = Apparent permeability in MDCK cells; type: ADME, cell-based, Canis lupus familiaris; conditions: dog
[12] = Oral bioavailability in rat; type: ADME, organism-based; conditions: in vivo
[13] = Apparent permeability in pig LLC-PK1 cells; type: ADME, cell-based, Sus scrofa
[14] = Mean residence time in rat; type: ADME; conditions: in vivo
[15] = Total drug level in HFD-fed C57BL/6 mouse plasma at 0.01 mg/kg, po measured at 4 hrs post dose; type: ADME, organism-based
Procedure, shortened: (§4)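 3-week high fat diet-fed C57BL/6 mice given 0.01, 0.03 or 0.10 mg/kg orally; total (bound plus unbound) drug concentration in plasma sampled 4 h after dosing.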

[16] = Total drug level in HFD-fed C57BL/6 mouse plasma at 0.03 mg/kg, po measured at 4 hrs post dose; type: ADME, organism-based; procedure, shortened: as §4
Rattus norvegicus [17] = species on record: Rattus norvegicus; assay: Dose normalized AUC in rat; type: ADME; conditions: in vivo
[18] = Stability of compound in human liver microsomes assessed as compound remaining at 1 uM measured after 30 mins; type: ADME, microsome; conditions: read-out: Stability
Procedure, shortened: (§5)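 Human or rat liver microsome preparations incubated with compound; percent parent remaining after 30 min.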

[19] = Half life in rat; type: ADME; conditions: in vivo
[20] = Clearance in rat; type: ADME; conditions: in vivo
[21] = Stability of compound in rat liver microsomes assessed as compound remaining at 1 uM measured after 30 mins; type: ADME, microsome; conditions: read-out: Stability; procedure, shortened: as §5
[22] = Unbound fraction in human plasma; type: ADME, cell-free; procedure, shortened: as §3
[23] = Volume of distribution at steady state in rat; type: ADME; conditions: in vivo, read-out: Vdss
[24] = Total drug level in HFD-fed C57BL/6 mouse plasma at 0.10 mg/kg, po measured at 4 hrs post dose; type: ADME, organism-based; conditions: 0.1 mg/kg; procedure, shortened: as §4
Plasma = assay: Total drug level in po dosed HFD-fed C57BL/6 mouse plasma measured at 4 hrs post dose; type: ADME, organism-based; conditions: in vivo; procedure, shortened: as §4
Mus musculus [25] = assay: Antidiabetic activity in HFD-fed C57BL/6 mouse assessed as reduction in blood glucose AUC at 0.03 to 0.1 mg/kg, po measured at 4 hrs post dose; type: functional, organism-based
Procedure, shortened: (§6)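 C57BL/6 mice fed high fat diet for 3 weeks, baseline blood glucose ~200 mg/dl, dosed orally at 0.01, 0.03 and 0.1 mg/kg. Blood glucose followed from 30 min through 4 h post dose, with blood glucose AUC over the period; plasma insulin also measured.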

Mus musculus [26] = assay: Antidiabetic activity in HFD-fed C57BL/6 mouse assessed as decrease in blood glucose level at 0.03 mg/kg, po measured after 30 mins; type: functional, organism-based; procedure, shortened: as §6
Mus musculus [27] = assay: Antidiabetic activity in HFD-fed C57BL/6 mouse assessed as increase in plasma insulin level at 0.03 to 0.1 mg/kg, po; type: functional, organism-based; procedure, shortened: as §6

Row | SMILES | EC50 (Hexokinase-4 [1]) [nM] | %max [2] [%] | %max [3] [%] | EC50 (Hexokinase-4 [4]) [nM] | EC50 (Hexokinase-4 [5]) [nM] | EC50 (Hexokinase-4 [6]) [nM] | further results
1 | CCOC(=O)c1ccc(Oc2cc3cc(-c4ccc(C(F)(F)F)cn4)[nH]c3cc2C2CCC(=O)N2C)cc1 (configuration not stated) | 232 | 123 | 452 | 9.2 | 22 | 4.8 | 
2 | CCS(=O)(=O)c1ccc(Oc2cc3cc(-c4ccc(C(F)(F)F)cn4)[nH]c3cc2C2CCC(=O)N2C)cc1 (configuration not stated) | 174 | 158 | 602 | 1.4 | 1.7 | 2 | 
3 | CN1C(=O)CCC1c1cc2[nH]c(-c3ccc(C(F)(F)F)cn3)cc2cc1Oc1ccc(C(=O)O)cc1 (configuration not stated) | 728 | 179 | 683 | 9.6 | 2110 | 24 | solubility [7]: 113 µM (≈ 56 µg/mL); solubility [8]: 5 µM (≈ 2.48 µg/mL)
4 | COC(=O)c1ccc(-c2cc3cc(Oc4ccc(S(C)(=O)=O)nc4)c(C4CCC(=O)N4C)cc3[nH]2)nc1 (racemic) | 20 | 184 | 739 | 3.4 | 7.8 | 8.2 | 
5 | Cc1cnc(-c2cc3cc(Oc4ccc(S(C)(=O)=O)nc4)c(C4CCC(=O)N4C)cc3[nH]2)s1 (single isomer, unassigned) [listing 1 of 2 here] | 16 |  |  | 3.8 | 21 | 4.5 | 
6 | Cc1cnc(-c2cc3cc(Oc4ccc(S(C)(=O)=O)nc4)c(C4CCC(=O)N4C)cc3[nH]2)s1 (single isomer, unassigned) [listing 2 of 2 here] |  | 168 | 620 |  |  |  | 
7 | CN1C(=O)CCC1c1cc2[nH]c(-c3ccccn3)cc2cc1Oc1ccc(S(C)(=O)=O)nc1 (single isomer, unassigned; ent-1) [listing 1 of 2 here] | 7.5 |  |  | 2.4 | 0.9 | 3.7 | solubility [7]: 142 µM (≈ 65.7 µg/mL); Cmax/dose (Rattus norvegicus [9]): 0.235 µM·kg/mg; fraction unbound [10]: 0.072; Papp [11]: 40 ×10⁻⁶ cm/s; bioavailability [12]: 30%; Papp [13]: 40 ×10⁻⁶ cm/s; MRT [14]: 2.85 h; concentration at 4 h [15]: 3.8 nM; concentration at 4 h [16]: 12 nM; AUC/dose (Rattus norvegicus [17]): 0.59 µM·kg·h/mg; remaining at 0.5 h, 1 µM [18]: 75%; half-life [19]: 2.8 h; clearance [20]: 18 mL/min/kg; remaining at 0.5 h, 1 µM [21]: 79%; solubility [8]: 194 µM (≈ 89.7 µg/mL); fraction unbound [22]: 0.087; Vd [23]: 3.05 L/kg; concentration at 4 h [24]: 18 nM; Drug uptake (Plasma): Dose-dependent effect
8 | CN1C(=O)CCC1c1cc2[nH]c(-c3ccccn3)cc2cc1Oc1ccc(S(C)(=O)=O)nc1 (single isomer, unassigned; ent-1) [listing 2 of 2 here] |  | 193 | 784 |  |  |  | Activity (Mus musculus [25]): Active; Activity (Mus musculus [26]): Active; Activity (Mus musculus [27]): Active
9 | CN1C(=O)CCC1c1cc2[nH]c(-c3ccc(C(F)(F)F)cn3)cc2cc1Oc1ccc(S(C)(=O)=O)nc1 (single isomer, unassigned; ent-2) [listing 1 of 2 here] | 199 |  |  | 31 | 375 | 86 | 
10 | CN1C(=O)CCC1c1cc2[nH]c(-c3ccc(C(F)(F)F)cn3)cc2cc1Oc1ccc(S(C)(=O)=O)nc1 (single isomer, unassigned; ent-2) [listing 2 of 2 here] |  | 141 | 583 |  |  |  | 
11 | CN1C(=O)CCC1c1cc2[nH]c(-c3ccccn3)cc2cc1Oc1ccc(S(C)(=O)=O)nc1 (stereo in doubt; 1-en) [listing 1 of 2 here] | 93 |  |  | 0.8 | 33 | 4.2 | 
12 | CN1C(=O)CCC1c1cc2[nH]c(-c3ccccn3)cc2cc1Oc1ccc(S(C)(=O)=O)nc1 (stereo in doubt; 1-en) [listing 2 of 2 here] |  | 158 | 628 |  |  |  | 
